Source: ChEMBL document CHEMBL1147382, “Cytotoxic constituents from Hyptis verticillata” (J Nat Prod, 1993)
≈ marks a conversion by molar mass, not a printed value. Calls of active or inactive are those of the source. The rule behind the calls is not given here.

Assays:
[1] = Toxicity in brine shrimp; type: organism-based; conditions: artemia, in vivo
[2] = Antimitotic activity in rat ASK cells assessed as reversal of astrocyte formation at 0.16 ug/mL; type: functional
Outline: (§1)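 Cultured rat glioma (ASK) cells were used, following Swanson et al. The antimitotic read-out was the dose giving 100% reversal of astrocyte conversion. Pure lignans were tested across a range of concentrations.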

[3] = Cytotoxicity against human U373 cells; type: functional, U-373MG ATCC; conditions: U373 MG, read-out: ED50 (the source's name)
[4] = Antimitotic activity in rat ASK cells assessed as reversal of astrocyte formation at 0.032 ug/mL; type: functional; outline: as §1
ZR-75-1 = assay: Cytotoxicity against human ZR-75-1 cells; type: functional; conditions: read-out: ED50 (the source's name)
[5] = Cytotoxicity against human KBV1 cells; type: functional; conditions: KB-V1, read-out: ED50 (the source's name)
LNCaP = assay: Cytotoxicity against human LNCAP cells; type: functional; conditions: read-out: ED50 (the source's name)
A-431 = assay: Cytotoxicity against human A431 cells; type: functional; conditions: read-out: ED50 (the source's name)
KB = assay: Cytotoxicity against human KB cells; type: functional; conditions: read-out: ED50 (the source's name)
[6] = Antimitotic activity in rat ASK cells assessed as reversal of astrocyte formation at 4 ug/mL; type: functional; outline: as §1
HT = assay: Cytotoxicity against human HT cells; type: functional; conditions: read-out: ED50 (the source's name)
[7] = Antimitotic activity in rat ASK cells assessed as reversal of astrocyte formation at 100 ug/mL; type: functional; outline: as §1
[8] = Cytotoxicity against human BC1 cells; type: functional; conditions: read-out: ED50 (the source's name)
[9] = Antimitotic activity in rat ASK cells assessed as reversal of astrocyte formation at 0.0064 ug/mL; type: functional; outline: as §1
P388 = assay: Cytotoxicity in mouse P388 cells; type: functional; conditions: read-out: ED50 (the source's name)
[10] = Antimitotic activity in rat ASK cells assessed as reversal of astrocyte formation at 20 ug/mL; type: functional; outline: as §1
[11] = Antimitotic activity in rat ASK cells assessed as reversal of astrocyte formation at 0.8 ug/mL; type: functional; outline: as §1
Col2 = assay: Cytotoxicity against human Col2 cells; type: functional; conditions: read-out: ED50 (the source's name)
Lu1 = assay: Cytotoxicity against human Lu1 cells; type: functional; conditions: read-out: ED50 (the source's name)
Candida albicans = assay: Antimicrobial activity against Candida albicans ATCC 10231 at 0.2 to 1 ug/ml; type: functional, organism-based

SMILES	LC50 [1] [µg/mL]	Activity [2] [%]	EC50 [3] [µg/mL]	Activity [4] [%]	EC50 (ZR-75-1) [µg/mL]	EC50 [5] [µg/mL]	EC50 (LNCaP) [µg/mL]	EC50 (A-431) [µg/mL]	EC50 (KB) [µg/mL]	Activity [6] [%]	EC50 (HT) [µg/mL]	Activity [7] [%]	EC50 [8] [µg/mL]	Activity [9] [%]	EC50 (P388) [µg/mL]	Activity [10] [%]	Activity [11] [%]	EC50 (Col2) [µg/mL]	EC50 (Lu1) [µg/mL]	Activity (Candida albicans)
COc1cc(-c2c3c(c(O)c4c(OC)c5c(cc24)OCO5)COC3=O)cc(OC)c1OC	> 500	0	16.3 (≈ 37 µM)	0	> 20	8.7 (≈ 19.8 µM)	11.6 (≈ 26.3 µM)	6.2 (≈ 14.1 µM)	6 (≈ 13.6 µM)	0	15.6 (≈ 35.4 µM)	100	7.6 (≈ 17.3 µM)	0	4 (≈ 9.08 µM)	100	0	12.8 (≈ 29.1 µM)	11.7 (≈ 26.6 µM)	–
COc1cc([C@@H]2c3cc4c(cc3C[C@@H]3COC(=O)[C@H]32)OCO4)cc(OC)c1OC [ISODEOXYPODOPHYLLOTOXIN]	> 500	0	2.9 (≈ 7.28 µM)	0	13.2 (≈ 33.1 µM)	11.5 (≈ 28.9 µM)	12 (≈ 30.1 µM)	6.2 (≈ 15.6 µM)	6.7 (≈ 16.8 µM)	0	10.7 (≈ 26.9 µM)	100	17.5 (≈ 43.9 µM)	0	> 20	100	0	8.9 (≈ 22.3 µM)	15.9 (≈ 39.9 µM)	–
COc1cc([C@@H]2c3cc4c(cc3[C@H](O)[C@H]3COC(=O)[C@H]23)OCO4)cc(OC)c1OC [PODOFILOX]	0.2 (≈ 0.483 µM)	100	0.004 (≈ 0.00965 µM)	100	0.4 (≈ 0.965 µM)	0.06 (≈ 0.145 µM)	0.04 (≈ 0.0965 µM)	0.03 (≈ 0.0724 µM)	0.08 (≈ 0.193 µM)	100	0.003 (≈ 0.00724 µM)	100	0.03 (≈ 0.0724 µM)	0	0.003 (≈ 0.00724 µM)	100	100	0.005 (≈ 0.0121 µM)	0.008 (≈ 0.0193 µM)	–
COc1cc(-c2c3c(cc4c(OC)c5c(cc24)OCO5)COC3=O)cc(OC)c1OC	435 (≈ 1020 µM)	0	5.9 (≈ 13.9 µM)	0	> 20	4.2 (≈ 9.9 µM)	3.2 (≈ 7.54 µM)	> 20	2.2 (≈ 5.18 µM)	100	3.4 (≈ 8.01 µM)	100	2.9 (≈ 6.83 µM)	0	1.8 (≈ 4.24 µM)	100	0	3.2 (≈ 7.54 µM)	4.3 (≈ 10.1 µM)	–
COc1cc([C@@H]2c3cc4c(cc3C[C@H]3COC(=O)[C@H]32)OCO4)cc(OC)c1OC [DEOXYPICROPODOPHYLLIN]	142 (≈ 355 µM)	0	0.1 (≈ 0.251 µM)	0	0.6 (≈ 1.51 µM)	0.7 (≈ 1.76 µM)	0.2 (≈ 0.502 µM)	> 20	0.1 (≈ 0.251 µM)	100	0.2 (≈ 0.502 µM)	100	2.1 (≈ 5.27 µM)	0	0.1 (≈ 0.251 µM)	100	100	0.3 (≈ 0.753 µM)	0.09 (≈ 0.226 µM)	–
COc1cc(C[C@H]2C(=O)OC[C@@H]2Cc2ccc3c(c2)OCO3)cc(OC)c1OC	2.8 (≈ 6.99 µM)	100	0.3 (≈ 0.749 µM)	0	0.5 (≈ 1.25 µM)	0.06 (≈ 0.15 µM)	0.16 (≈ 0.4 µM)	> 20	0.08 (≈ 0.2 µM)	100	0.07 (≈ 0.175 µM)	100	0.05 (≈ 0.125 µM)	0	0.4 (≈ 0.999 µM)	100	100	0.08 (≈ 0.2 µM)	0.1 (≈ 0.25 µM)	Active
COc1cc(-c2c3c(cc4cc5c(cc24)OCO5)COC3=O)cc(OC)c1OC [DEOXYDEHYDROPODOPHYLLOTOXIN]	> 500	–	> 20	–	> 20	> 20	11.6 (≈ 29.4 µM)	6.2 (≈ 15.7 µM)	11.4 (≈ 28.9 µM)	0	> 20	100	> 20	–	> 5	0	0	16.7 (≈ 42.3 µM)	18.8 (≈ 47.7 µM)	–
